Assay outcomes (PubChem)
Hits are enriched below; roughly 3.1% of the tested compounds scored in any of these assays.
GPR7 antagonist: blocks human GPR7 receptor signaling; 1.1% of 290,000 active; AID 1861; GPR7-expressing cells, fluorescence antagonist assay; inhibition, % at 4.4 µM; in the data active means inhibition above about 16%, passing the limit was not always enough;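 further: cells stimulated with the agonist NPW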
OX1R antag-1: antagonists of human orexin 1 receptor (OX1R) | 1.8% of 330,000 active | inhibition, % at 6.6 µM | OX1R-expressing cells, FRET antagonist read-out | AID 485270 | O43613; in the data active means inhibition mostly above about 38%, no sharp cut-off; inactive means mostly below about 40%
Target sequence (O43613 whole entry, looked up): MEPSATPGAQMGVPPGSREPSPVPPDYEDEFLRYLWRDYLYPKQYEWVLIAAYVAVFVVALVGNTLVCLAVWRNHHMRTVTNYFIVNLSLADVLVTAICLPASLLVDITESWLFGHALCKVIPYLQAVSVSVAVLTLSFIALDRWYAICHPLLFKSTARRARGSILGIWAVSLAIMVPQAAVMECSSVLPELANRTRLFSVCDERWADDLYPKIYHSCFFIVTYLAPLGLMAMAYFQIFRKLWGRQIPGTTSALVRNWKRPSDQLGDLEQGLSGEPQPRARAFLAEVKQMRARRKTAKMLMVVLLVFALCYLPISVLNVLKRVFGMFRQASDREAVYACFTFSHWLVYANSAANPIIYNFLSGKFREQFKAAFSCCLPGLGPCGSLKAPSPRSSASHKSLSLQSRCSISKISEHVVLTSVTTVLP
GalR3 antagonist: antagonists of human GalR3; O60755; HEK293 GalR3-CNG cAMP membrane potential fluorescence; galR3 body fused to GalR1 C-terminus; inhibition, % at 3 µM; 0.44% of 360,000 active; AID 651719;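 active means inhibition above the screen-wide average plus 3 SD, cut at about 13% in these data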;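 further: forskolin and galanin both at EC90 stimulate the cells; cAMP rise reported by CNG channel membrane potential dye signal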
Target sequence (O60755 1-299 limits assumed): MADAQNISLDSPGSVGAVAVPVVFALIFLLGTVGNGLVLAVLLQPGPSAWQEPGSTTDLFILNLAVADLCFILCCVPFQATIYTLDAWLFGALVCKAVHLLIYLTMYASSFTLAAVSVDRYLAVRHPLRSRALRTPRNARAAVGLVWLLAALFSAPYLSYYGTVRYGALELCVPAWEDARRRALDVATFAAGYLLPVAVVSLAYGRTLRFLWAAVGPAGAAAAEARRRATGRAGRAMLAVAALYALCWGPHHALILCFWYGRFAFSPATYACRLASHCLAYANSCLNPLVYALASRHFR
OX1R antag-2: antagonists of human orexin 1 receptor | CHO/OX1R cells, Fluo-8 calcium fluorescence, orexin A | inhibition, % at 5 µM | 0.43% of 330,000 active | O43613;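 active means inhibition above its plate's threshold, mean inhibition of all tested compounds on the plate plus 3 SD, cut at about 37% in these data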
CHO parental Ca: counter-screen for OX1R antagonists: effect in parental CHO cells. inhibition, % at 5.6 µM. parental CHO-K1, ATP-induced calcium, Fluo-8 fluorescence. 0.63% of 330,000 active;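 active means inhibition above that plate's mean sample inhibition plus 3 SD, cut at about 26% in these data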
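test system = CHO parental line | reagent = ATP stimulus | measured by = intracellular calcium via Fluo-8 no-wash fluorescent dye | control set = ATP and no-ATP DMSO wells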
Each line names hits and unclear results; the compound was inactive in the other large screens.

COC(=O)c1c(-c2ccccc2OC)sc2ccc(OC)cc12	none (no result: GPR7 antagonist)
Cc1ccc(NC(=O)C2CCN(S(=O)(=O)c3ccc4c(c3)NC(=O)C(C)S4)CC2)cc1C (stereo not drawn)	CHO parental Ca 51.4
CCc1c(-c2ccc(F)cc2)ncn1CCc1ccccc1OC	none (no result: GPR7 antagonist, OX1R antag-1, OX1R antag-2, CHO parental Ca)
O=C(CN1C(=O)S/C(=C/c2ccccn2)C1=O)N1CCOCC1	OX1R antag-1 55
Nc1nc(Nc2cccc(F)c2)nc2ccccc12	OX1R antag-1 57.5
NS(=O)(=O)c1ccc(CCNC(=O)CSc2nc3ccsc3c(=O)n2C2CC2)cc1	none
COCCn1c(C)cc(C(=O)CN2CCCCC2)c1C	none
c1cc2[nH]snc2c2nc(C3CC3)nc12	OX1R antag-1 45.9
CN(CCOC(=O)c1ccc2c(c1)OCCO2)Cc1ccccc1	GPR7 antagonist 20
N#CC1(NC(=O)CN2C(=O)NC(Cc3c[nH]c4ccccc34)C2=O)CCCCC1 (stereo not drawn)	none (no result: GPR7 antagonist)
CCN(C(=O)CN1C(=O)S/C(=C\c2ccc(F)cc2)C1=O)C1CCS(=O)(=O)C1 (stereo not drawn)	OX1R antag-1 41
CN1N=C(C(=O)NC2CCCc3c2cnn3-c2ccc(F)cc2F)CCC1=O (stereo not drawn)	none
O=c1c(-c2ccc(Cl)cc2)[n+]([O-])c2ccccc2n1OCc1ccccn1	none
CC(=O)Nc1nc2cccc([N+](=O)[O-])c2s1	OX1R antag-1 74
CC(C)N(C[C@@H]1CSCCS(=O)(=O)N1)C1CCCCC1	none (no result: GPR7 antagonist, OX1R antag-1, OX1R antag-2, CHO parental Ca)
COc1cccc(-c2cc(C(=O)Nc3cc(OC)c(OC)c(OC)c3)no2)c1	OX1R antag-1 41
N#Cc1c(-c2cccs2)cc(-c2cccnc2)nc1N	OX1R antag-1 46.3
COc1ccc(NC2=C(NCCO)C(=O)c3ccccc3C2=O)cc1	none
CCc1ccc(NC(=O)C2CCN(S(=O)(=O)c3ccc4c(c3)NC(=O)C(C)S4)CC2)cc1 (stereo not drawn)	CHO parental Ca 56.6
COc1cc(/C=C2\CC/C(=C\c3cc(OC)c(O)c(OC)c3)C2=O)cc(OC)c1O	OX1R antag-1 89.9
CCCC1=NN2C(=N)/C(=C\c3cc(C)n(Cc4ccccc4)c3C)C(=O)N=C2S1	OX1R antag-2 104, CHO parental Ca 86
CCN(CC(=O)Nc1c(F)cccc1F)C(=O)CNC(=O)c1ccc(Br)o1	OX1R antag-1 60 (no result: GPR7 antagonist)
COc1ccc(-c2cc(=O)c3ccccc3o2)cc1	OX1R antag-1 67.3 (no result: GPR7 antagonist)
O=C1c2ccccc2C(=O)C1c1ccc2ccccc2n1	OX1R antag-1 50.9
CCOc1ccc(OCCN2C(=O)NC(Cc3c[nH]c4ccccc34)C2=O)cc1 (stereo not drawn)	OX1R antag-1 43
Cc1cc(NC(=O)c2ccc(COc3ccccc3Cl)o2)no1	CHO parental Ca 53
CCc1ccc(Cn2nnc(C(=O)Nc3cccc(C)c3)c2N)cc1	none
Cc1cc(C(=O)COc2ccc(Cl)cc2Br)c(C)n1C	CHO parental Ca 26.3
CC(=O)Nc1ccc(NS(=O)(=O)c2ccc(C)cc2)c([N+](=O)[O-])c1	none
COc1cc(NC(=S)Nc2ncccc2C)cc(OC)c1OC	OX1R antag-1 45
CN(CCCC(=O)O)S(=O)(=O)c1ccc2c(c1)C(=O)c1cc(S(=O)(=O)N(C)CCCC(=O)O)ccc1-2	OX1R antag-1 50.6
Cc1ccc(OCC(=O)Nc2ccncc2)cc1C	none (no result: GPR7 antagonist, OX1R antag-1, OX1R antag-2, CHO parental Ca)
CC(=O)N1CCN(c2ccc(Oc3ccc([N+](=O)[O-])c(C(F)(F)F)c3)cc2)CC1	CHO parental Ca 44 (no result: GalR3 antagonist)
CCN(CC)c1ccc(/C=C(/C#N)c2nc3ccc(C)cc3[nH]2)c(OC(C)C)c1	GPR7 antagonist 38.1, OX1R antag-2 115.5, CHO parental Ca 68.3
CCCCC(CC)C(=O)Nc1ncc([N+](=O)[O-])s1 (stereo not drawn)	CHO parental Ca 38.2
Cc1ccc(NC(=O)CSc2ncnc3ccccc23)cc1S(=O)(=O)N1CCOCC1	none
Cc1c(C(=O)O)nn(-c2cccc(C(F)(F)F)c2)c(=O)c1C#N	none
O[C@@H](Cc1ccccc1)[C@@H](/C=C/c1ccccc1)NCCc1ccccc1	none (no result: GPR7 antagonist, OX1R antag-1, OX1R antag-2, CHO parental Ca)
O=C(Nc1ccccc1)c1ccc(Nc2c([N+](=O)[O-])cc([N+](=O)[O-])c3ccccc23)cc1	none
CC[n+]1cc(-c2ccccc2)nc(N2CCOCC2)n1	OX1R antag-1 51
Cn1cnc([N+](=O)[O-])c1NC(C)(C)C	none
CN1CCN(C(=O)c2cccc(-c3ccc4nccn4c3)c2)CC1	none (no result: GPR7 antagonist, OX1R antag-1, OX1R antag-2, CHO parental Ca)
CN(C)C(=O)CCc1ccc2c3c([nH]c2c1)[C@]1(C)[C@@H](C(=O)N2CCOCC2)C[C@H](CC(=O)NCc2cccc(C(F)(F)F)c2)C(=O)N1CC3	none (no result: GPR7 antagonist)
O=C(CCCN1C(=O)/C(=C/c2ccc(F)cc2)SC1=S)NC1CCS(=O)(=O)C1 (stereo not drawn)	CHO parental Ca 82
O=C(NCCc1ccccc1)/C(=C\c1cccc([N+](=O)[O-])c1)NC(=O)c1ccco1	OX1R antag-1 53
COc1ccc(C(=O)c2ccc(N(C)C)cc2)c(OC)c1	none
Nc1[nH]c(C(=O)c2ccccc2)c(-c2ccccc2Br)c1C(=O)c1ccccc1	none (no result: GPR7 antagonist, OX1R antag-1, OX1R antag-2, CHO parental Ca)
O=C(Cn1nc(-c2ccccc2)ccc1=O)Nc1ccc(N2CCN(C(=O)c3ccccc3)CC2)cc1	GPR7 antagonist 19.8
Cc1ccc(S(=O)(=O)/N=C2/C=C(C3C(=O)CC(C)(C)CC3=O)C(=O)c3ccccc32)cc1	OX1R antag-1 63.5
Cc1c(C(=O)O)c(O)cc2c1C(=O)c1c(O)c([C@@H]3O[C@H](CO)[C@@H](O)[C@H](O)[C@H]3O)c(O)c(O)c1C2=O	OX1R antag-1 70.7 (no result: GPR7 antagonist)
NC(=O)c1oc2ccccc2c1NC(=O)c1ccc([N+](=O)[O-])o1	OX1R antag-1 48
O=C(CSc1cc(Cl)ccc1Cl)NCC1CCCO1 (stereo not drawn)	none
COc1ccccc1C(O)(C(=O)NN(C)c1ccccc1)c1ccccc1OC	none
CSc1cccc(NC(=O)Nc2ccc(Cl)cc2)c1	OX1R antag-1 51, OX1R antag-2 49, CHO parental Ca 81
COc1ccc([C@H]2/C=C\CN(S(=O)(=O)c3cccc4cccnc34)[C@@H](C)C(=O)N2Cc2ccc(F)cc2)cc1	OX1R antag-1 70 (no result: GPR7 antagonist)
O=S(=O)(NCC(c1cccnc1)N1CCN(Cc2ccccc2)CC1)c1cc(F)ccc1F (stereo not drawn)	none
ClC(Cl)(c1nnnn1-c1ccccc1)c1nnnn1-c1ccccc1	OX1R antag-2 63, CHO parental Ca 93
CCn1cc(CN(C)S(=O)(=O)c2cccc([N+](=O)[O-])c2)cn1	none
CC(=O)NS(=O)(=O)c1ccc(Nc2ccc([N+](=O)[O-])c3nonc23)cc1	OX1R antag-1 75.8
C=C(C)C(O)CC/C(C)=C/Cc1c(O)ccc(C(=O)/C=C/c2ccc(O)cc2)c1O (stereo not drawn)	CHO parental Ca 30.9 (no result: GPR7 antagonist)
CC1CC(C)CN(C(=O)C(C)N2CCN(S(=O)(=O)c3ccc(C(F)(F)F)cc3)CC2)C1 (stereo not drawn)	none (no result: GPR7 antagonist, OX1R antag-1, OX1R antag-2, CHO parental Ca)
C#CCN(C[C@H]1[C@H](OC(=O)NCCCCCC)[C@H](OC(=O)NCCCCCC)CN(C(=O)OC(C)C)N1C(=O)OC(C)C)S(=O)(=O)c1ccc(C)cc1	none (no result: GPR7 antagonist, OX1R antag-1, OX1R antag-2, CHO parental Ca)
COc1cc(/C=N/NC(=O)C(=O)/C=C2\NC3(CCCC3)Cc3ccccc32)ccc1O	OX1R antag-1 61.0
COc1cc(CNC(=O)Nc2nnc([C@@H]3C[C@H](O)[C@@H](CO)O3)s2)cc(OC)c1OC	none (no result: GPR7 antagonist, OX1R antag-1, OX1R antag-2, CHO parental Ca)
